# These entries were drawn from the full list.
# PGC1a Ac signal: raises PGC1a acetylation signal in U2OS cells | U2OS PGC1a acetylation AlphaScreen, overnight | activation, % at 15.6 µM | 350,000 tested, 0.21% active | AID 651723;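 active means every replicate reaching activation of at least 50%, whatever the mean replicate activation; inconclusive means replicates that disagree or another doubt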;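 further: hits raise the AlphaScreen acetylation signal above neutral controls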
#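 Test system: U2OS cells expressing flag-PGC1a plus GCN5; Amount: 7000 U2OS cells per well; Compound: single test concentration per compound; Incubation: compound overnight at 37 °C, each detection step 1 h RT; Signal: AlphaScreen lysate read.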
# Hep G6PC suppr: PGC-1a acetylation activators affecting G6PC expression in hepatocytes; 240 tested, under 10 active; shares compounds with PGC1a Ac signal; primary mouse hepatocytes, G6PC mRNA qPCR, forskolin; AID 743463; G6PC suppression (normalized activity, % of positive control; higher = more suppression), % at 26 µM;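 active means dose curves showing G6PC suppression whose half-maximal dose is at most twice the top valid dose; inconclusive means flat curves with moderate negative activity, or unreliable fits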;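 further: G6PC expression relative to GAPDH housekeeping gene as delta delta Ct; 0% = median of neutral control wells and 100% = median of positive control wells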
# PCK1 hep suppr: PGC-1a acetylation activators affecting PCK1 expression in hepatocytes | shares compounds with PGC1a Ac signal | primary mouse hepatocytes, PCK1 mRNA qPCR, forskolin-stimulated | PCK1 expression decrease, unspecified at 26 µM | 230 tested, under 10 active;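 active means compounds lowering PCK1 expression whose fitted half-maximal concentration is at most twice the top tested dose; inconclusive means flat fit with moderate opposite-direction effect, or poor fit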;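 further: values are delta delta Ct of PCK1 relative to GAPDH; higher delta delta Ct means lower PCK1 expression so positive values indicate hits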
# PGC1a hep suppr: PGC-1a acetylation activator altering hepatocyte PGC-1a expression | shares compounds with PGC1a Ac signal | AID 743467 | primary mouse hepatocytes, PGC-1a mRNA qPCR, forskolin; top dose 26 µM | max activity (PGC-1a expression decrease), % | 240 tested, under 10 active;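 active means compound lowering PGC-1a expression with fitted half-maximal concentration at most twice its top tested dose; inconclusive means flat curve with moderate opposite-direction effect, or poor fit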;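 further: 0% = neutral control wells median and 100% = positive control wells median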
# Active calls of the source: *; i = inactive; ? = inconclusive; / = no result given; [ ] = remark or other dose.
SMILES,PGC1a Ac signal,PCK1 hep suppr,PGC1a hep suppr,others
O=C(NCc1ccccc1)C1Cc2c(-c3ccc(Cl)cc3)ccnc2O1 (configuration not stated),69*,-2.3,63,Hep G6PC suppr=214
CCOCCOC(=O)C(C)Oc1ccc(Oc2nc(Cl)ccc2Cl)cc1 (configuration not stated),-88,/,/,
C[C@H](CO)N1C[C@H](C)[C@@H](CN(C)C(=O)C2CCCCC2)Oc2cc(C#Cc3ccncc3)ccc2S1(=O)=O,-4,/,/,
C[C@@H]1CN([C@@H](C)CO)C(=O)c2ccccc2-c2ccccc2CO[C@@H]1CN(C)C(=O)Nc1cccc(Cl)c1Cl,-41,/,/,
Cn1cc([N+](=O)[O-])c(C(=O)Nc2nc(-c3ccc(Cl)cc3)cs2)n1,-63,/,/,
O=C(COc1ccc(Br)cc1)NCCNC(=O)c1cccnc1,-45,/,/,
CO[C@H]1CN(C)C(=O)c2cc(NC(C)=O)ccc2OC[C@@H](C)N(CC2CCCCC2)C[C@@H]1C,-41,/,/,
CCc1nc(SCC(=O)N2c3ccccc3Sc3ccccc32)c2ccccc2n1,-43,/,/,
CC(=O)Nc1cc(OC(C)=O)c2nonc2c1OC(C)=O,-44,/,/,
Cc1cccc(S(=O)(=O)N(C)C[C@@H]2OCc3cn(nn3)CCCC(=O)N([C@@H](C)CO)C[C@H]2C)c1,-59,/,/,
CN(C)c1ccc(C=C2SC(=S)NC2=O)cc1,-51,/,/,
Cc1ccc(NC(=O)c2ccc(NCC3CCCO3)c([N+](=O)[O-])c2)cc1Cl (configuration not stated),-43,/,/,
CC(C)Cc1nnc(NC(=O)c2cc3c(s2)CCC3)s1,-43,/,/,
CC(C)(C)C(=O)/C(=C\c1cccc([N+](=O)[O-])c1)n1cncn1,-96,/,/,
CCOC(=O)CSc1nc2cc3c(cc2cc1C#N)OCCO3,-40,/,/,
Cn1ncc(Cl)c1C(=O)Nc1sc2c(c1C(N)=O)CCC2,59*,-10,39,Hep G6PC suppr=16
COC(=O)/C(=C\Nc1cccc(Cl)c1C)c1ncc(C(F)(F)F)cc1Cl,-41,/,/,
COc1cccc(NC(=O)c2ccccc2-c2ccccc2C(=O)O)c1,-81,/,/,
CCOC(=O)CNS(=O)(=O)c1cc(-c2nnc(Nc3ccc4c(c3)OCO4)c3ccccc23)ccc1C,168*,120,92,Hep G6PC suppr=85
Cc1cccc(-n2c(=O)cc(N3CCN(c4ccc(F)cc4)CC3)[nH]c2=O)c1,-55,/,/,
Cc1ccc2nc(SCC(=O)Nc3ccc(F)cc3)nc(=O)n2c1,-76,/,/,
COc1ccc(N(C(=O)c2csnn2)C(C(=O)NC2CCCC2)c2cccs2)cc1 (configuration not stated),53*,/,?,Hep G6PC suppr=33
COC(=O)CSc1nc(-c2ccccc2)cc(-c2ccco2)c1C#N,67*,-9.5,51,Hep G6PC suppr=-4
C=CS(=O)(=O)N(Cc1ccccc1Br)[C@H](CO)Cc1ccccc1,-44,/,/,
CCN(CCNc1ccc(Cl)cc1[N+](=O)[O-])C(=O)c1cc([N+](=O)[O-])c(N(C)C)cc1OC,-51,/,/,
SMILES,PGC1a Ac signal,PCK1 hep suppr,PGC1a hep suppr,others
Cc1ccc(-c2cc(C(=O)N3CCOCC3)c3ccccc3n2)o1,-45,/,/,
O=C(CSc1nc2ccc(Cl)cc2[nH]1)c1ccc2c(c1)OCO2,-49,/,/,
CC(C)NC(=S)N=Nc1c(O)[nH]c2ccc(C(C)C)cc12,-48,/,/,
CC(C)c1ccc(NC(=O)c2ccc3c(c2)CCN3S(C)(=O)=O)cc1,-82,/,/,
N#Cc1sc2nccc(Nc3ccccc3)c2c1N,-43,/,/,
COc1ccc(CN(C)C[C@@H]2Oc3ccc(NS(=O)(=O)c4c(C)noc4C)cc3C(=O)N([C@@H](C)CO)C[C@@H]2C)cc1,-56,/,/,
CCO[C@H]1OC(C(=O)Nc2ccccc2)=C[C@@H](c2csc3ccccc23)[C@@H]1CCCO,-54,/,/,
COc1ccc(OC)c(N(CC(=O)Nc2ccccc2)S(C)(=O)=O)c1,-43,/,/,
O=C(c1nc2nc(-c3ccccc3)cc(C(F)(F)F)n2n1)N1CCCCC1,-41,/,/,
C[C@@H]1CN([C@H](C)CO)S(=O)(=O)c2ccc(-c3cncnc3)cc2O[C@H]1CN(C)Cc1cccnc1,-50,/,/,
Cc1ccsc1C(=O)Nc1cc(Cl)ccc1-n1cncn1,-61,/,/,
CCCCn1c(SCC(=O)NCc2ccc3c(c2)OCO3)nnc1C(CC)N(C)C (configuration not stated),-44,/,/,
O=C(OCn1ncc(Cl)c(Cl)c1=O)c1ccc(C(F)(F)F)cc1,154*,/,/,
CCOc1ccc2nc(NCCNC(=O)Nc3ccccc3)c(C#N)cc2c1,-64,/,/,
